Laboratory results taken from PMC5485308 (Molecular Metabolism, 2017).
Ends that are not written are not given here.

T1: Elastase 2A (CEL2A) (Homo sapiens, UniProt P08217)
T1 sequence (P08217 29-269): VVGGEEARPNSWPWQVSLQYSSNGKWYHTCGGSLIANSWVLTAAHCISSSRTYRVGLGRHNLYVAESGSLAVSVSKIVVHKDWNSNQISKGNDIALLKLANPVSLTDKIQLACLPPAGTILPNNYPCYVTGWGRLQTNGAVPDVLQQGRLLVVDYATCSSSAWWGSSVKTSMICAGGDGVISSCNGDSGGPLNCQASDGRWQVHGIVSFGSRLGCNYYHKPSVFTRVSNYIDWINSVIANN

T2: carboxypeptidase A1 (CBPA1) (Homo sapiens, UniProt P15085)
T2 sequence (P15085 111-419): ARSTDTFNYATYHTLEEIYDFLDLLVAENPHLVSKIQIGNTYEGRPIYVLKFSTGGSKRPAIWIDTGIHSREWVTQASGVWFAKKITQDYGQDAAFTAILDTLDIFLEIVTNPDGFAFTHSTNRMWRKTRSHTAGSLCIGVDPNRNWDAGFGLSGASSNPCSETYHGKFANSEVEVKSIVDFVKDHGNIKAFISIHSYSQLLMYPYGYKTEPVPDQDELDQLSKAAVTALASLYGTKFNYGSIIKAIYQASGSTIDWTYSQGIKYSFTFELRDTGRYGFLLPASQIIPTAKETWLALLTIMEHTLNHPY

T3: Elastase 3B (CEL3B) (Homo sapiens, UniProt P08861)
T3 sequence (P08861 29-270): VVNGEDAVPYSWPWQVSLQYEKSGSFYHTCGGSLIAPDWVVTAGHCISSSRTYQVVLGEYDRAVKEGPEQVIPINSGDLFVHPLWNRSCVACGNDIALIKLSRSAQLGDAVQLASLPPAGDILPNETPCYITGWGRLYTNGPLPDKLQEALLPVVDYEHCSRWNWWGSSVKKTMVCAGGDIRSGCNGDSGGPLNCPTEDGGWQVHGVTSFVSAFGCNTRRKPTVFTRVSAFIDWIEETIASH

B1: recombinant bovine chymotrypsin-like elastase family member 2A: commercial protease (3.4.21.71) from MyBioSource (protein, UniProt Q29461 29-269, looked up)
Chymotrypsin-like elastase …: VVGGEDARPNSWPWQVSLQYSSSGQWRHTCGGSLIEQNWVLTAAHCISSSRTYRVVVGRQSLSTVESGSLTIAVSKSVIHEKWNSNQLAQGNDIALLKLASSVPLTDKIQLGCLPAAGTILPNNYVCYVTGWGRLQSNGALPDILQQGKLLVVDYATCSNPSWWGSTVKTNMICAGGDGVTSSCNGDSGGPLNCQAANRQWQVHGIVSFGSSLGCNYYRKPSVFTRVSNYNDWISSVIENN
B2: recombinant mouse chymotrypsin-like elastase family member 3B: commercial protease (3.4.21.70) from MyBioSource (protein, UniProt Q9CQ52 28-269, looked up)
Chymotrypsin-like elastase …: VVNGEEAVPHSWPWQVSLQYEKDGSFHHTCGGSLITPDWVLTAGHCISTSRTYQVVLGEHERGVEEGQEQVIPINAGDLFVHPKWNSMCVSCGNDIALVKLSRSAQLGDAVQLACLPPAGEILPNGAPCYISGWGRLSTNGPLPDKLQQALLPVVDYEHCSRWNWWGLSVKTTMVCAGGDIQSGCNGDSGGPLNCPADNGTWQVHGVTSFVSSLGCNTLRKPTVFTRVSAFIDWIEETIANN
B3: recombinant rat carboxypeptidase A1: commercial protease (3.4.17.1) from MyBioSource (protein, UniProt P00731 111-419, looked up)
Carboxypeptidase A1: ALSTDSFNYATYHTLDEIYEFMDLLVAEHPQLVSKIQIGNTFEGRPIHVLKFSTGGTNRPAIWIDTGIHSREWVTQASGVWFAKKITKDYGQDPTFTAVLDNMDIFLEIVTNPDGFAYTHKTNRMWRKTRSHTQGSLCVGVDPNRNWDAGFGMAGASSNPCSETYRGKFPNSEVEVKSIVDFVTSHGNIKAFISIHSYSQLLLYPYGYTSEPAPDQAELDQLAKSAVTALTSLHGTKFKYGSIIDTIYQASGSTIDWTYSQGIKYSFTFELRDTGLRGFLLPASQIIPTAEETWLALLTIMDHTVKHPY

Experiments:
Elastase 2A (CEL2A) = target: T1, Elastase 2A (CEL2A); test: 33-mer, 19-mer and 13-mer hydrolysis by purified human fecal elastase 2A; format: in vitro ADME; details: for extent of degradation by CEL2A: PBS pH 7.3, 37 °C, 60 min, RP-HPLC UV 215 nm
Summary of the method: (§1)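 Purified human fecal enzyme (3.4 µL of 0.8 mg/mL) was incubated with 33-, 19- or 13-mer gliadin peptide (4.7 µL of 60 µM) in PBS pH 7.3 (40 µL total) at 37 °C for 60 min (also 24 h). Reactions were stopped by boiling for 10 min, then filtered. Read-out: C18 RP-HPLC, 0.1% TFA water-to-acetonitrile gradient over 20 min, UV 215 nm. Controls: enzyme boiled 15 min; peptide alone.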

[1] = target: T2, carboxypeptidase A1 (CBPA1); format: in vitro ADME; details: for extent of degradation by CBPA1: purified CBPA1, PBS pH 7.3, 37 °C, 60 min, RP-HPLC UV 215 nm
Summary of the method: as §1

[2] = Peptide hydrolysis by fecal protein extracts of celiac disease; format: in vitro ADME, human; details: for extent of degradation by CD fecal samples, 24 h: fecal extracts of CD patients, 24-h incubation (not shown)
Summary of the method: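 Stools from treated celiac patients (Marsh III at diagnosis, gluten-free diet, no antibiotics for a month) were stored at −80 °C. They were homogenized in 10 mM Tris-HCl pH 7.5, and the 35–65% ammonium sulfate fraction was desalted. Extract (3.4 µL of 0.8 mg/mL) plus peptide (4.7 µL of 60 µM) in PBS pH 7.3 ran 60 min or 24 h at 37 °C. Read-out: C18 RP-HPLC, UV 215 nm.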

CEL2A, CBPA1, and CEL3B = test: 33-mer hydrolysis with CEL2A, CBPA1 and CEL3B added together; format: in vitro ADME, human; details: CBPA1 and CEL3B added simultaneously or sequentially, 60 min (not shown)
Elastase 3B (CEL3B) = target: T3, Elastase 3B (CEL3B); test: 33-mer, 19-mer and 13-mer hydrolysis by purified human fecal elastase 3B; format: in vitro ADME
Summary of the method: as §1

gluten and gliadin = test: Glutenase and gliadinase activity of commercial proteases; format: biochemical; details: bioassay on MCG-1 gluten agar plates and gliadin zymography
[3] = 37 °C, 24-h incubation (not shown)

Molecule | extent of degradation by CEL2A (Elastase 2A (CEL2A)) | extent of degradation by CBPA1 [1] | extent of degradation by CD fecal samples, 24 h [2] | hydrolytic activity against gluten and gliadin (gluten and gliadin) | also measured
LGQQQPFPPQQPY [13-mer] | fully degraded | fully degraded | completely degraded |  | 
LGQQQPFPPQQPYPQPQPF [19-mer] | fully degraded | fully degraded | completely degraded |  | 
LQLQPFPQPQLPYPQPQLPYPQPQLPYPQPQPF [33-mer] | not completely degraded | not completely degraded | incomplete |  | change of degradation when all 3 enzymes are added (CEL2A, CBPA1, and CEL3B): did not increase; extent of degradation by CEL3B after 24 h (Elastase 3B (CEL3B); [3]): not completely degraded; extent of degradation by CEL3B (Elastase 3B (CEL3B); PBS pH 7.3, 37 °C, 60 min, RP-HPLC UV 215 nm): not completely degraded; extent of degradation by CEL2A after 24 h (Elastase 2A (CEL2A); [3]): not completely degraded; extent of degradation by CBPA1 after 24 h ([1]; purified CBPA1, 37 °C, 24-h incubation (not shown)): not completely degraded; degradation in CD patients relative to NCD samples (higher by) ([2]; fecal extracts of CD patients versus NCD volunteers, 37 °C, 60 min, HPLC): 37%
porcine elastase: commercial protease (3.4.21.36) from Sigma |  |  |  | showed hydrolytic activity | 
B1 |  |  |  | showed hydrolytic activity | 
B2 |  |  |  | showed hydrolytic activity | 
B3 |  |  |  | showed hydrolytic activity | 
